Screening data (PubChem BioAssay)
Only some compounds are listed: those with a hit (about 3.5% of all), similar ones and a draw of the others.
MrgX1 antag: antagonists of human MrgX1 receptor, primary screen, HEK293 cells, Fluo-4 calcium flux | Mas-related G-protein coupled receptor member X1 (Homo sapiens), Q96LB2 | BAM8-22 antagonism; hits give low values | B-score at 10 µM | hit rate 1.3% among 310,000;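 active means calcium-response B-score plate-corrected more than 3 library SD below zero, starting fluorescence within 5 deviations, no agonist response on first addition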;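 further: peak minus trough fluorescence over baseline after final BAM8-22 challenge near maximal dose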
Target sequence (Q96LB2 whole entry, looked up): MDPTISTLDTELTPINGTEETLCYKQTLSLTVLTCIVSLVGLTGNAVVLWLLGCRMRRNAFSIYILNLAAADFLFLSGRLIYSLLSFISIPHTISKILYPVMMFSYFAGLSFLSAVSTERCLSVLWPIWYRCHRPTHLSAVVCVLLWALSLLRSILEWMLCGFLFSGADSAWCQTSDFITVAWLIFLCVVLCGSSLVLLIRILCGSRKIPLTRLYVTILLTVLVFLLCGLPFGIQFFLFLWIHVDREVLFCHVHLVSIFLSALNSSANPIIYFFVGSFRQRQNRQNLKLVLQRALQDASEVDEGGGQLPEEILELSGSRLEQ
MrgX1 PAM: positive allosteric modulators of MrgX1, primary screen, HEK293 cells, Fluo-4 calcium flux. hit rate 0.63% among 310,000. AID 588675, 2011. Mas-related G-protein coupled receptor member X1 (Homo sapiens), Q96LB2. FDSS; hits give high values. B-score at 10 µM;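 active means plate-corrected calcium response at least 3 library SD above typical, normal starting fluorescence, not activating the receptor alone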;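 further: compound read alongside a low EC10 to EC30 dose of BAM8-22 agonist; peak minus trough fluorescence over baseline measured at the second addition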
RGS4 block: RGS4 inhibitors, primary screen, cell-based, HEK293 M3R inducible RGS4, calcium flux; Regulator of G-protein signaling 4 (Homo sapiens), P49798; Fluo-4 calcium flux; hits give high values; triggered by carbachol at its EC20; B-score at 10 µM; hit rate 0.45% among 310,000; AID 463165, 2010;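 active means B-score, a plate-corrected calcium signal, over three deviations above library mean, with baseline fluorescence within five deviations of library mean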;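 further: RGS4 expression induced by doxycycline in cells with stable M3 receptor; B-score is computed from the integrated fluorescence ratio over baseline after carbachol; higher B-score means a larger calcium signal and so more RGS4 inhibition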
Target sequence (P49798 whole entry, looked up): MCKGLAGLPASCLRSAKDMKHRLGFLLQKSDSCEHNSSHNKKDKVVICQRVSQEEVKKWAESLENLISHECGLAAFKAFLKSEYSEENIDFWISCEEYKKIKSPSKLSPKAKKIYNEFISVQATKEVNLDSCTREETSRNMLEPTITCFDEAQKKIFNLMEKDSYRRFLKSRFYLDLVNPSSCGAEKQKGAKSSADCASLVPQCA
MrgX1 agonist: agonists of human MrgX1 receptor, primary screen, HEK293 cells, Fluo-4 calcium flux | Fluo-4 calcium fluorescence, agonist mode; hits give high values | hit rate 0.44% among 310,000 | B-score at 10 µM | Mas-related G-protein coupled receptor member X1 (Homo sapiens), Q96LB2;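 active means calcium response B-score plate-corrected fluorescence ratio at least 3 library SD, with starting fluorescence B-score inside 5 SD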
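Test system: HEK293 cells stably expressing human MrgX1 receptor; amount: 15,000 cells per well; doses: compound delivered in addition one of three; times: overnight plating before 1 h dye loading; detection: Fluo-4 NW calcium-flux fluorescence, kinetic read; read-out basis: B-scored fluorescence response ratio; controls: positive and negative controls per plate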
RGS4 act: RGS4 potentiators or activators, primary screen, cell-based, HEK293 M3R inducible RGS4, calcium flux. B-score at 10 µM. carbachol calcium flux Fluo4; hits give low values. hit rate 0.92% among 310,000;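 active means B-score of the integrated calcium signal more than 4 SD below the library mean, with starting fluorescence not abnormally high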;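 further: negative B-score means reduced calcium response which marks RGS4 activation or potentiation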
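Detection: kinetic calcium fluorescence imaging with Fluo4-AM dye, 2 µM / Material: HEK293 cells with stable M3R and inducible RGS4 / Schedule: recording 10 s baseline at 1 Hz, 100 s post-agonist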
Large screens that a line does not name were inactive.

Cc1c(Cl)c([N+](=O)[O-])nn1Cc1ccc(C(=O)Nc2ccc(Cl)cn2)o1	MrgX1 antag -6.9
CCOC(=O)c1sc(NC(=O)CNC(=O)Cn2cnc3sc(C)c(C)c3c2=O)nc1C	none
CCOC(=O)c1c(CNCCN(CC)CC)n(C)c2cc(Br)c(OC)cc12	none
CCOC(=O)N1CCC(N2C(=O)c3ccc(C(=O)O)cc3C2=O)CC1	none
Cc1ccc(C)c(NC(=O)/C(C#N)=C/c2ccc(Sc3nncn3C)c([N+](=O)[O-])c2)c1	RGS4 block 6.21
O=C1S/C(=C\c2ccc(O)c([N+](=O)[O-])c2)C(=O)N1Cc1cccc([N+](=O)[O-])c1	none
COC(=O)C(CCSC)NC(=O)CNS(=O)(=O)c1ccc(Br)cc1 (centres undefined)	none
COc1ccccc1Nc1nnc(SCc2nnc(-c3cc(OC)c(OC)c(OC)c3)o2)s1	MrgX1 PAM 7.1
COc1ccc(OCC(=O)N2CCN(C(=O)c3ccc(F)cc3)CC2)cc1	none
O=C(Nc1ccc(OC(F)(F)F)cc1)Nc1cccc([N+](=O)[O-])c1	MrgX1 antag -6.6
O=C(Cc1n[nH]c(=O)[nH]c1=O)N/N=C/c1ccccc1	none
CCOc1ccccc1OCC(=O)OCC(=O)NNC(=O)c1ccc([N+](=O)[O-])cc1	none
Cc1ccc(S(=O)(=O)N2CCC(=O)N(CCOC(=O)NCc3ccccc3)CC2)cc1	none (no result: RGS4 block, RGS4 act)
Cc1ccc(COc2ccc(S(=O)(=O)N3CCCC3)cc2C(N)=O)cc1	none
O=C(Nc1cccnc1)Nc1cccc([N+](=O)[O-])c1	MrgX1 antag -5.2
Cc1c(C)[n+](=O)c(-c2ccc(F)cc2)c(C)n1[O-]	none
Cc1ccc(S(=O)(=O)NCC(=O)N(CC(=O)NCc2ccco2)Cc2ccccc2)cc1	MrgX1 agonist 35.9
CN1c2ccccc2Oc2nnc(Cl)cc21	none
Cn1c(CN2CCCCC2)nc2cc(NC(=O)c3ccc(Cl)cc3)ccc21	none
CN(C)CCCN1C(=O)c2cccc3c([N+](=O)[O-])ccc(c23)C1=O	MrgX1 antag -9.42 (no result: RGS4 block, RGS4 act)
COC(=O)c1sc2nc3c(cc2c1N)COC(C)(C)C3	none
CC(C)(Oc1ccc(Cl)cc1)C(=O)OCC(=O)N1CCN(c2ccccc2)CC1	none
CC(/C=N/n1c(-c2cccnc2)n[nH]c1=S)=C\c1ccccc1	none
COC(=O)[C@H]1[C@H](CCc2ccccc2)NC(=O)N(Cc2ccccc2)[C@@H]1C	none
CCOC(=O)c1ccc(NC(=O)CSc2nc3c(c(=O)n2C)SC(C)C3)cc1 (centres undefined)	none
CCC1CCCCN1C(=O)c1cc(-c2ccc(Cl)c(Cl)c2)on1 (centres undefined)	none
CSc1ncccc1C(=O)Nc1ccc(S(=O)(=O)NC2=NCCCCC2)cc1	MrgX1 antag -4.61
O=C(CCCCCN1C(=O)c2cccc3cccc(c23)C1=O)NCc1cccnc1	none
Cc1cc(C)c2c(=O)n(CC(=O)Nc3cccc(Cl)c3C)sc2n1	MrgX1 PAM 9.5
CN1CCN(C(=O)CCN2C(=O)c3ccccc3S2(=O)=O)CC1	MrgX1 antag -7.45
CCc1ccc2oc(C(=O)NCC(c3ccc(OC)cc3)N3CCCCC3)c(C)c2c1 (centres undefined)	RGS4 act -8.1
O=C(CCl)N(c1ccccc1)C1CCCCC1	RGS4 act -7.04
c1ccc2c(c1)CCN(c1ncnc3c1[nH]c1ccccc13)C2	MrgX1 antag -8.16
COc1ccc(OC)c(CNc2ncc(-c3cccc([N+](=O)[O-])c3)n2C)c1	RGS4 act -7
O=C1/C(=C/c2cccc(F)c2)SC(=S)N1NS(=O)(=O)c1ccccc1	none
COc1ccccc1C(=O)N=C1NC(=O)CC2C(=O)NCCN12 (centres undefined)	none
COc1ccc(/C=C2/SC(=S)N(NS(=O)(=O)c3ccc(C)cc3)C2=O)cc1	MrgX1 antag -5.2, RGS4 act -8.4
Cc1cc(N2CCCCC2)c(F)cc1[N+](=O)[O-]	none
CC(=O)Oc1cccc(NC(=O)c2cccc(C(=O)Nc3cccc(OC(C)=O)c3)c2)c1	none
NC(=S)N=Nc1ccc(NN=C(N)N)cc1	MrgX1 agonist 31.1
COCc1c(C#N)c(NCCc2ccccc2)nc(C)c1[N+](=O)[O-]	MrgX1 antag -6.27
CN1CCN(c2ccccc2NS(=O)(=O)c2ccc3c(c2)CCN3C(=O)C2CCC2)CC1	RGS4 act -9.81
O=C(Nc1cccnc1)c1ccc(NS(=O)(=O)c2cccc([N+](=O)[O-])c2)cc1	MrgX1 PAM 14
COc1ccc(-c2cc(N)n(S(=O)(=O)c3c(F)c(F)c(F)c(F)c3F)n2)cc1OC	MrgX1 antag -6.9
COc1ccc(NC(=O)Cc2nnc(SCC(=O)NC3CCCCC3C)n2C)cc1 (centres undefined)	none
COc1cc(N=c2ssnc2Cl)cc(OC)c1OC	MrgX1 agonist 32
CCCCN1C(=O)/C(=C/C=C2\N(C)c3ccccc3C2(C)C)SC1=S	MrgX1 antag -15
CCN(CC)S(=O)(=O)c1ccc(N2CCN(S(=O)(=O)c3ccccc3C#N)CC2)nc1	MrgX1 antag -5 (no result: RGS4 block, RGS4 act)
Fc1ccc(N/N=C/c2ccc(N3CCOCC3)cc2)c(F)c1	none
CCCNC(=O)c1nc(C)n(-c2cc(Cl)cc(Cl)c2)n1	none
CCOC(=O)[C@@H]1[C@H]2COc3cc(OC)ccc3[C@@H]2N2C(=O)N(c3ccc(C)cc3)C(=O)[C@@]12C	none
Cc1ccc(NS(=O)(=O)c2cc(Br)cnc2N)c(Cl)c1	RGS4 act -7
COc1ccc2nc(NC(=O)/C=C/c3ccc4c(c3)OCO4)sc2c1	MrgX1 antag -6.3
O=C(CCc1ccccc1)N1CCCC1	none
Cc1ccc(C(C)NC(=O)c2cc3cc(Br)ccc3oc2=N)cc1 (centres undefined)	RGS4 act -9.2
Cc1ccc(N2C(=O)N3[C@H]4c5ccccc5OC[C@@H]4[C@@H](c4ccccc4)[C@@]3(C)C2=O)cc1	none
CCc1ccc(C2c3[nH]c4ccccc4c3CCN2C(=O)c2cc[n+]([O-])cc2)cc1 (centres undefined)	none
CNc1ccc(Br)cc(C(=O)/C=C/c2cccc(OC)c2OC)c1=O	MrgX1 antag -4.78
Cc1cccc(C(=O)NC(=S)NNC(=O)c2ccc(Cl)cc2)c1	MrgX1 PAM 18
O=C(COc1ccc(Cl)cc1Cl)NNC(=S)NCc1ccco1	MrgX1 PAM 13, RGS4 act -7.1
COc1ccc(OC)c(/C=C2\SC(=S)N(C(C(=O)O)c3ccccc3)C2=O)c1 (centres undefined)	MrgX1 agonist 53.3
COc1cc(CNCCO)cc(Br)c1OCc1cccs1	none
Nc1nnc(SCC(=O)Nc2cc(F)ccc2F)s1	none
